Experimental data published in the RNAGym collection of RNA variant scans (doi:10.1126/science.aae0568).
This sample holds only a part of the variants without activity.

B1: tRNA (parent)
chain: GUUCCGUUGGCGUAAUGGUAACGCGUCUCCCUCCUAAGGAGAAGACUGCGGGUUCGAGUCCCGUACGGAACG

Variants of: B1
Experiment: yeast fitness relative to wild type (ratio to wild type); higher = fitter; tRNA-Arg(CCU), competitive growth, 37 C, YPD
How it was run: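 For this measurement, the tRNA-Arg(CCU) gene was varied by chemical synthesis at a 3% per-site mutation rate across 69 sites, and each variant was placed at the native genomic locus in Saccharomyces cerevisiae. The pooled strains went through a 24-hour competition in YPD at 37°C in six parallel replicates, with amplicons from start and end populations read by 100-nucleotide paired-end sequencing. Darwinian fitness relative to wild type followed from the change in each genotype's frequency. Genotypes needed ≥ 100 starting reads, and estimates < 0.5 were set to 0.5.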

| Variant | yeast fitness |
| --- | --- |
| U54G C61G | ≤ 0.5 |
| U54G C61A | ≤ 0.5 |
| C55A C60A | 0.624 |
| C55A C60U | 0.525 |
| A57C U64A | 0.707 |
| G58C G68A A70G | ≤ 0.5 |
| G56C A57G G68U | ≤ 0.5 |
| U54G | 0.641 |
| U59C C66U | 0.911 |
| U59C C66G | 0.668 |
| A57G U59A C62U | ≤ 0.5 |
| G56C C61A | ≤ 0.5 |
| C55U A70C | 0.938 |
| C55U A70U | 0.715 |
| U54C C62A | 0.595 |
| A57C C61U C66U A69C | ≤ 0.5 |
| C55G A65G | 0.528 |
| C55G A65U | 0.692 |
| C55G A65C | 0.529 |
| C60U C61A | 0.659 |
| G58C G68U | 0.75 |

| Variant | yeast fitness |
| --- | --- |
| G58C G68C | 0.937 |
| G58C G68A | 0.776 |
| A57C C61U | 0.656 |
| C55G U59A G63A | 0.673 |
| A57U G63A | 0.681 |
| C55A G56C | 0.522 |
| C55G C61G | ≤ 0.5 |
| G58A C66G | 0.943 |
| C55G C66U | 0.585 |
| C55G C66A | 0.546 |
| U59A G67C | 0.813 |
| C55U G58C A69U | 0.537 |
| C55A C62U | 0.685 |
| G58C A70C | 0.923 |
| G58C A70U | 1 |
| C60G A70C | 0.66 |
| C60G A70U | 0.624 |
| C60G A70G | 0.58 |
| G56C C62A | 0.563 |
| C55A G67C | 0.686 |
| U59G A65C | 0.558 |

| Variant | yeast fitness |
| --- | --- |
| U59A A70G | 0.975 |
| U59A A70U | 0.91 |
| U59C G67A | 0.835 |
| G56A G58C U64A A69G | 0.545 |
| C55G C62U | 0.626 |
| C60G G67C | 0.574 |
| U54C A65C | 0.862 |
| U54C A65G | 0.97 |
| C60A G67A | 0.679 |
| A57G A65U | 0.699 |
| A57C G68C | 0.729 |
| C55U G63A C66G | ≤ 0.5 |
| C55A A57C | 0.597 |
| C55A A57G | 0.671 |
| C55A A57U | 0.694 |
| G56C A57C A70G | 0.594 |
| G56A A57U A70U | ≤ 0.5 |
| A57U G67A | 0.84 |
| U54C G56C G58A | 0.55 |
| C55A A69U | 0.694 |
| G58C A65U | 0.88 |

| Variant | yeast fitness |
| --- | --- |
| G58C A65G | 0.933 |
| G58C A65C | 0.867 |
| C60G C66G G68A | ≤ 0.5 |
| C55A A65C G68A | ≤ 0.5 |
| A57C G58A A70C | ≤ 0.5 |
| G58A G68U | 0.835 |
| G56A G67A A69C | 0.797 |
| A57U A70G | 0.753 |
| C55U G63A A70U | 0.551 |
| A57U C60G | 0.532 |
| A57U C60A | 0.54 |
| C60U A70C | 0.732 |
| C60U A70U | 0.655 |
| G56A U59G | 0.762 |
| C55U C66G | 0.668 |
| A57C C62G | 0.818 |
| C55G G63C G67C | 0.532 |
| C60A C61G A65U | ≤ 0.5 |
| A57G C61G C62A | 0.633 |
| C60A A70U | 0.68 |
| U59G A65C C66A | ≤ 0.5 |
